# Active and inactive are the calls of the source. No cut-off for these calls is given here.
# Experiments:
# [1] = AUC (0 to 6 hrs) in rat at 10 mg/kg, po; format: ADME, organism-based; design: time < 6 hr, dose 10 mg/kg, route oral; settings: plasma
# Procedure, shortened: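 Rat pharmacokinetics: oral dosing at 10 mpk in 20% HPBCD vehicle; AUC taken over 0–6 h.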
# [2] = target: T1, Transient receptor potential cation channel subfamily V member 1 (Homo sapiens, UniProt Q8NER1); experiment: Antagonist activity at TRPV1 expressed in HEK293 cells assessed as inhibition of capsaicin-induced activation by FLIPR assay; format: functional, cell-based
# T1 sequence (Q8NER1 whole entry): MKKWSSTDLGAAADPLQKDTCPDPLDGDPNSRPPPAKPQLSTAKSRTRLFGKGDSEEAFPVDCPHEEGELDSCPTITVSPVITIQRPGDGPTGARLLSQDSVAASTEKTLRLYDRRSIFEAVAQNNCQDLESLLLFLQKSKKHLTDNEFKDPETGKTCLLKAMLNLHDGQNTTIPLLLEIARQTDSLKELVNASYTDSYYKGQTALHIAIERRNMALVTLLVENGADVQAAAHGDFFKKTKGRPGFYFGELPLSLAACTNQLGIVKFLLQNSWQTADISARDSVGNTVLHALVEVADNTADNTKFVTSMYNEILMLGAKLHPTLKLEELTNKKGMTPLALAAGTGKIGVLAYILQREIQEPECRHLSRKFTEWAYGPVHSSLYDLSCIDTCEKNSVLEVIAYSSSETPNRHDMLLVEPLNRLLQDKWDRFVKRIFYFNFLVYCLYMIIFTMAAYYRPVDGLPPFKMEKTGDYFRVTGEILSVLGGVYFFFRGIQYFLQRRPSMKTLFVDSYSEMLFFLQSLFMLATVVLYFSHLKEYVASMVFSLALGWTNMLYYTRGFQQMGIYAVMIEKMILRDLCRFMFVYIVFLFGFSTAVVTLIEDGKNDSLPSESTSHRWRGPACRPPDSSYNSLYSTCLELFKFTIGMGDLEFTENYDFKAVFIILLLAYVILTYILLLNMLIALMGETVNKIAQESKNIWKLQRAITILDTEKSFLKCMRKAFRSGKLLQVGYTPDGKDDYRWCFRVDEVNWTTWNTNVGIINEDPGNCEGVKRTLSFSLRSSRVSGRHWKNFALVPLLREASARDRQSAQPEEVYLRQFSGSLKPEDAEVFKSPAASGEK
# Procedure, shortened: (§1)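 FLIPR calcium-flux run at 37 °C in a HEK293 line stably transfected with TRPV1. Channel activated by capsaicin or by PMA, and the IC50 is taken against each agonist. Compounds dissolved in DMSO, with DMSO alone as the vehicle control.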
# [3] = target: T1, Transient receptor potential cation channel subfamily V member 1; experiment: Antagonist activity at TRPV1 expressed in HEK293 cells assessed as inhibition of PMA-induced activation by FLIPR assay; format: functional, cell-based; procedure, shortened: as §1
# [4] = Aqueous solubility of the compound; format: physicochemical; settings: buffer
# [5] = Stability in pH 7.4 buffer assessed as formation of 1-(tert-butoxycarbonyl)-3-(phenyl(phenylamino)methyl)azetidine-3-carboxylic acid after 2 hrs; format: physicochemical; settings: pH 7.4, 2 h
# Procedure, shortened: (§2)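 Compound held in pH 7.4 buffer spiked with 0.1 M NaSMe and methylamine to mimic plasma nucleophiles. Followed by LC–MS for up to 24 h, tracking loss of parent and appearance of the ring-opened amino acid.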
# [6] = target: T1, Transient receptor potential cation channel subfamily V member 1; experiment: Antagonist activity at TRPV1 expressed in HEK293 cells assessed as inhibition of capsaicin-induced activation at 10 uM by FLIPR assay; format: functional, cell-based; design: scale not given: the % may be the effect or the level left
# Procedure, shortened: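 TRPV1 FLIPR run at 37 °C in stably transfected HEK293 cells, capsaicin-activated. Percent inhibition measured with test compound at a single concentration of 10 µM, from DMSO solution, with a DMSO vehicle control.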
# [7] = Stability in pH 7.4 buffer after 24 hrs; format: physicochemical; settings: pH 7.4, 24 h; procedure, shortened: as §2
# [8] = Oral bioavailability in rat at 10 mg/kg; format: ADME, organism-based; settings: in vivo
# [9] = Half life in iv dosed rat; format: ADME, organism-based; settings: in vivo
# Procedure, shortened: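 Rat dosed intravenously as an add-on to the oral PK study (10 mpk oral in 20% HPBCD); terminal half-life from the iv arm.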
AUC(0-t) at 6 h [1],IC50 [2],IC50 [3],SMILES,other results
0.049 µg·h/mL,0.0094 µM,0.012 µM,CC(C)(C)c1ccc(NC(=O)N2CCC3(CC2)C(=O)N(c2ccccc2)[C@H]3c2ccccc2)cc1,solubility [4]: 0.094 µM
,0.528 µM,0.232 µM,CC(C)(C)[C@H]1CC[C@@H](NC(=O)N2CCC3(CC2)C(=O)N(c2ccccc2)[C@H]3c2ccccc2)CC1,
,0.049 µM,0.032 µM,CC(C)(C)[C@H]1CC[C@H](NC(=O)N2CCC3(CC2)C(=O)N(c2ccccc2)[C@H]3c2ccccc2)CC1,
,,,CC(C)(C)OC(=O)N1CC2(C1)C(=O)N(c1ccccc1)C2c1ccccc1 (centres undefined),Stability [5]: Unstable
,0.08 µM,0.059 µM,CC(C)(C)c1ccc(NC(=O)N2CCC3(CC2)CN(c2ccccc2)C3=O)cc1,
,,,CC(C)c1ccc(NC(=O)N2CCC3(CC2)C(=O)N(c2ccccc2)[C@@H]3c2ccccc2)cc1,Activity [6]: inactive
,0.226 µM,,CC(C)(c1ccccc1)c1ccc(NC(=O)N2CCC3(CC2)C(=O)N(c2ccccc2)[C@H]3c2ccccc2)cc1,
1.66 µg·h/mL,0.085 µM,0.103 µM,O=C(Nc1ccc(C(F)(F)F)cc1)N1CCC2(CC1)C(=O)N(c1ccccc1)C2c1ccccc1 (racemic),
0.044 µg·h/mL,0.101 µM,0.113 µM,CC(C)c1ccc(NC(=O)N2CCC3(CC2)C(=O)N(c2ccccc2)C3c2ccccc2)cc1 (centres undefined),
,,,CC(C)(C)c1ccc(NC(=O)N2CCC3(CC2)C(=O)N(c2ccccc2)[C@@H]3c2ccccc2)cc1,Activity [6]: 8.5%
,,,CC(C)(C)OC(=O)N1CCC2(CC1)C(=O)N(c1ccccc1)C2c1ccccc1 (centres undefined),Stability [7]: Stable
,0.205 µM,0.318 µM,O=C(Nc1ccc(C(F)(F)F)cn1)N1CCC2(CC1)C(=O)N(c1ccccc1)C2c1ccccc1 (racemic),
,,,CC(C)(C)c1ccc(NC(=O)N2CCC3(CC2)CN(c2ccccc2-c2ccccc2)C3=O)cc1,Activity [6]: 73%
,,,O=C(Nc1ccc(C(F)(F)F)cc1)N1CCC2(CC1)C(=O)N(c1ccccn1)[C@@H]2c1ccccc1,Activity [6]: 83%
0.019 µg·h/mL,0.081 µM,0.043 µM,CC(C)c1ccc(NC(=O)N2CCC3(CC2)C(=O)N(c2ccccc2)[C@H]3c2ccccc2)cc1,
2.5 µg·h/mL,0.013 µM,0.0085 µM,O=C(Nc1ccc(C(F)(F)F)cc1)N1CCC2(CC1)C(=O)N(c1ccccn1)[C@H]2c1ccccc1,bioavailability [8]: 45%; half-life [9]: 2.5 h; solubility [4]: 0.3 µM

# From ChEMBL document CHEMBL1143308, “Spiro-piperidine azetidinones as potent TRPV1 antagonists” (Bioorg Med Chem Lett, 2009)
